Converted amounts (≈) assume the structure as drawn. “And” between values parts separate entries of the source, which are not always exact repeats. Equal values may be shown once.
Columns and labels:
[1] = target: Enoyl-[acyl-carrier-protein] reductase [NADH] FabI (Escherichia coli) (UniProt P0AEK4); experiment: In vitro inhibitory activity against wild-type enoyl-[acyl-carrier-protein] reductase (FabI) of Escherichia coli expressed as K2
[2] = Ionisation constant for the compound; type: physicochemical
How it was run: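 pKa measured by UV–vis absorbance of the conjugate base in buffers from pH 6.8 to 10.8; DMSO stocks diluted to 0.4–0.5% DMSO. Fraction of A− plotted against pH to obtain pKa.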

Escherichia coli = experiment: Minimum inhibitory concentration against Escherichia coli was determined; type: functional
How it was run: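 Broth microdilution against E. coli BL21(DE3) pLysS in cation-adjusted Mueller–Hinton broth. Stocks in 1 M KOH, diluted via 50 mM Na2CO3 pH 8.5; final 0.01–64 μg/mL.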

[3] = target: Enoyl-[acyl-carrier-protein] reductase [NADH] FabI (Escherichia coli) (UniProt P0AEK4); experiment: In vitro inhibitory activity against wild-type enoyl-[acyl-carrier-protein] reductase (FabI) of Escherichia coli expressed as K1

Chain of Enoyl-[acyl-carrier-protein] reductase [NADH] FabI (Escherichia coli) (P0AEK4 whole entry, looked up): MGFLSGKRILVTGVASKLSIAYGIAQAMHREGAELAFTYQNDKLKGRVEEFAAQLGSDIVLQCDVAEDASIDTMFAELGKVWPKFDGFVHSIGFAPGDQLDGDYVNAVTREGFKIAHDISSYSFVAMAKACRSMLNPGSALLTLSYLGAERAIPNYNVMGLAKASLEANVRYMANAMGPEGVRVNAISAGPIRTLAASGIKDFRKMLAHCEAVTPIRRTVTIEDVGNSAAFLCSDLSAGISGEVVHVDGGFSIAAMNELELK

K2 [1]	pKa ([2]; read-out: pKa)	MIC (Escherichia coli)	K1 [3]	SMILES	pKa [2]
0.0072 µM and 0.0097 µM	9.15	1 µg/mL (≈ 4.99 µM)	–	Cc1ccc(Oc2ccccc2)c(O)c1	–
30 µM	–	> 40 µg/mL	53 µM	Oc1ccccc1Cc1ccccc1O	–
0.042 µM and 0.24 µM	8.12	0.6 µg/mL (≈ 2.94 µM)	–	Oc1cc(F)ccc1Oc1ccccc1	–
–	8.13	0.07 µg/mL (≈ 0.317 µM)	1.1e-06 µM	Oc1cc(Cl)ccc1Oc1ccccc1	–

SMILES	K2 [1]	pKa ([2]; read-out: pKa)	MIC (Escherichia coli)	K1 [3]	pKa [2]
Oc1ccccc1Oc1ccccc1	0.4 µM	9.12	3.7 µg/mL (≈ 19.9 µM)	0.5 µM	–
Oc1cc(Cl)ccc1Oc1ccc(Cl)cc1Cl [TRICLOSAN]	–	7.8	0.3 µg/mL (≈ 1.04 µM)	–	8.4

From ChEMBL document CHEMBL1148389 (J Med Chem, 2004)
